ChEMBL document CHEMBL1156767, “Indol-3-ylcycloalkyl ketones: effects of N1 substituted indole side chain variations on CB(2) cannabinoid receptor activity” (J Med Chem, 2010)

What follows are compounds tested against T1, Cannabinoid receptor 2 (Homo sapiens, UniProt P34972) (assay: Displacement of [3H]CP-55940 from human recombinant CB2 receptor expressed in HEK293 cells). Conditions: hek293; read-out: Ki.
Assay type: cell-based

T1 sequence (P34972 whole entry): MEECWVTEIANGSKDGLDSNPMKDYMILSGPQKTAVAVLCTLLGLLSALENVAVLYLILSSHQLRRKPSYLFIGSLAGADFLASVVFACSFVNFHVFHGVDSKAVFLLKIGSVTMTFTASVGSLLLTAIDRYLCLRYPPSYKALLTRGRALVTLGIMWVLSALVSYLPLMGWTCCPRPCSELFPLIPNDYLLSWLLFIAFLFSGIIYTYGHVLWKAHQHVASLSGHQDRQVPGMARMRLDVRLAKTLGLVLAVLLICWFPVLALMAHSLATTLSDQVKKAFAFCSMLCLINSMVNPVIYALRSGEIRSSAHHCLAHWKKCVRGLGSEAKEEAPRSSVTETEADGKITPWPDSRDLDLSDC

For `O=C(c1cn(CCN2CCOCC2)c2ccccc12)C1CCCC1`, the Ki was > 1000 nM.

Same assay, conditions: read-out: Ki

First: CC1(C)C(C(=O)c2cn(CCc3nsc(Cl)n3)c3ccccc23)C1(C)C
Second: CC1(C)C(C(=O)c2cn(CCO)c3ccccc23)C1(C)C
The Ki of the first is 6.7-fold lower: 8.3 nM for the first, 56 nM for the second.

First: COCCCn1cc(C(=O)C2C(C)(C)C2(C)C)c2ccccc21
Second: CC1(C)C(C(=O)c2cn(CCCO)c3ccccc23)C1(C)C
The Ki of the first is 1.6-fold lower: 1.3 nM for the first, 2.1 nM for the second. The first binds more tightly here.

Compared with `CC1(C)C(C(=O)c2cn(CCc3ccncc3)c3ccccc23)C1(C)C`, `CC1(C)C(C(=O)c2cn(Cc3ccncc3)c3ccccc23)C1(C)C` is 8.4-fold lower in Ki: 31 nM for the first, 3.7 nM for the second. The second binds more tightly here.

First: CC1(C)C(C(=O)c2cn(CCc3cccs3)c3ccccc23)C1(C)C
Second: CC1(C)C(C(=O)c2cn(CCc3cccnc3)c3ccccc23)C1(C)C
The Ki of the first is 7.1-fold lower: 2.8 nM for the first, 20 nM for the second.

First: Cc1ncsc1CCn1cc(C(=O)C2C(C)(C)C2(C)C)c2ccccc21
Second: CSCCCCn1cc(C(=O)C2C(C)(C)C2(C)C)c2ccccc21
The Ki of the first is 45-fold higher: 18 nM for the first, 0.4 nM for the second. The second binds more tightly here.

Going from `CN1CCCCC1Cn1cc(C(=O)C2C(C)(C)C2(C)C)c2ccccc21` (stereo not given) to `O=C(c1cn(CCN2CCOCC2)c2ccccc12)[C@@H]1CC12CCCCC2`, the Ki rises from 0.48 nM to 35 nM (73-fold).

Same assay, conditions: read-out: pKi (converted)

For `O=C(c1cn(CCN2CCOCC2)c2ccccc12)C1CCCC1`, the Ki was > 1000 nM.

The compounds below were run against Cannabinoid receptor 1 (Homo sapiens, UniProt P21554) (assay: Displacement of [3H]CP-55940 from human recombinant CB1 receptor expressed in CHO cells). Conditions: read-out: Ki.
Assay type: cell-based

Sequence of Cannabinoid receptor 1 (P21554 whole entry): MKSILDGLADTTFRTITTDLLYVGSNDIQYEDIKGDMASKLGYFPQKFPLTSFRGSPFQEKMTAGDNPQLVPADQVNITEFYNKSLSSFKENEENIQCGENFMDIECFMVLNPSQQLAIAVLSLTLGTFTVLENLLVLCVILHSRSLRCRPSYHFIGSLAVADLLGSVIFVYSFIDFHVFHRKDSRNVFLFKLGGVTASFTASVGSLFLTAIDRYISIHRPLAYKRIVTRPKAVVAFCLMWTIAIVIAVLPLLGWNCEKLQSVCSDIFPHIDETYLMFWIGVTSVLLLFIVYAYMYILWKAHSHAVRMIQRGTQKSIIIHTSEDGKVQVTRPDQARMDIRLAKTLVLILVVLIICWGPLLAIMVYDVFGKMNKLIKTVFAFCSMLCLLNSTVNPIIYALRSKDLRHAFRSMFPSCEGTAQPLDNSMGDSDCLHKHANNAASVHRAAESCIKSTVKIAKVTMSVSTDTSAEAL

Going from `CC1(C)C(C(=O)c2cn(CCc3nsc(Cl)n3)c3ccccc23)C1(C)C` to `CC1(C)C(C(=O)c2cn(CCO)c3ccccc23)C1(C)C`, the Ki rises from 4200 nM to > 10000 nM. The first binds more tightly here.

First: COCCCn1cc(C(=O)C2C(C)(C)C2(C)C)c2ccccc21
Second: CC1(C)C(C(=O)c2cn(CCCO)c3ccccc23)C1(C)C
The Ki of the first is 3.3-fold lower: 660 nM for the first, 2200 nM for the second. The first binds more tightly here.

Going from `CC1(C)C(C(=O)c2cn(CCc3ccncc3)c3ccccc23)C1(C)C` to `CC1(C)C(C(=O)c2cn(Cc3ccncc3)c3ccccc23)C1(C)C`, the Ki falls from 2200 nM to 48 nM (46-fold). The second binds more tightly here.

Compared with `CC1(C)C(C(=O)c2cn(CCc3cccs3)c3ccccc23)C1(C)C`, `CC1(C)C(C(=O)c2cn(CCc3cccnc3)c3ccccc23)C1(C)C` is higher in Ki: 700 nM for the first, > 10000 nM for the second. The first binds more tightly here.

First: Cc1ncsc1CCn1cc(C(=O)C2C(C)(C)C2(C)C)c2ccccc21
Second: CSCCCCn1cc(C(=O)C2C(C)(C)C2(C)C)c2ccccc21
The Ki of the first is 51-fold higher: 2000 nM for the first, 39 nM for the second. The second binds more tightly here.

First: CN1CCCCC1Cn1cc(C(=O)C2C(C)(C)C2(C)C)c2ccccc21 (stereo not given)
Second: O=C(c1cn(CCN2CCOCC2)c2ccccc12)C1CCCC1
The Ki of the first is lower: 5.5 nM for the first, > 10000 nM for the second.

Work on `O=C(c1cn(CCN2CCOCC2)c2ccccc12)[C@@H]1CC12CCCCC2` yielded a Ki of 3060 nM.

Species: Homo sapiens
Test: Selectivity ratio of Ki for human recombinant CB1 receptor to Ki for human recombinant CB2 receptor
Conditions: not given
Method in brief: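 Membranes were from HEK cells stably expressing human CB2 and CHO cells stably expressing human CB1. Competition was run against 0.5 nM [3H]CP-55,940 in 50 mM Tris-HCl pH 7.4, 2.5 mM EDTA, 5 mM MgCl2, 0.05% fatty-acid-free BSA, for 90 min at 30 °C, then filtered. Nonspecific binding was set with 10 μM unlabeled CP-55,940. Ki came from one-site fits. Mean ± SEM, ≥3 experiments in duplicate.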

`CC1(C)C(C(=O)c2cn(CCc3nsc(Cl)n3)c3ccccc23)C1(C)C` and `CC1(C)C(C(=O)c2cn(CCO)c3ccccc23)C1(C)C` cannot be ordered by Ratio Ki: 506 for the first, > 179 for the second.

Compared with `COCCCn1cc(C(=O)C2C(C)(C)C2(C)C)c2ccccc21`, `CC1(C)C(C(=O)c2cn(CCCO)c3ccccc23)C1(C)C` is higher in Ratio Ki: 508 for the first, 1050 for the second.

Going from `CC1(C)C(C(=O)c2cn(CCc3ccncc3)c3ccccc23)C1(C)C` to `CC1(C)C(C(=O)c2cn(Cc3ccncc3)c3ccccc23)C1(C)C`, the Ratio Ki falls from 71 to 13.

First: CC1(C)C(C(=O)c2cn(CCc3cccs3)c3ccccc23)C1(C)C
Second: CC1(C)C(C(=O)c2cn(CCc3cccnc3)c3ccccc23)C1(C)C
The Ratio Ki of the first is lower: 250 for the first, > 500 for the second.

First: Cc1ncsc1CCn1cc(C(=O)C2C(C)(C)C2(C)C)c2ccccc21
Second: CSCCCCn1cc(C(=O)C2C(C)(C)C2(C)C)c2ccccc21
The Ratio Ki of the first is higher: 111 for the first, 98 for the second.

First: CN1CCCCC1Cn1cc(C(=O)C2C(C)(C)C2(C)C)c2ccccc21 (stereo not given)
Second: O=C(c1cn(CCN2CCOCC2)c2ccccc12)[C@@H]1CC12CCCCC2
The Ratio Ki of the first is lower: 11 for the first, 87 for the second.

What follows are compounds tested against T1, Cannabinoid receptor 2 (assay: Agonist activity at human recombinant CB2 receptor expressed in HEK293 cells coexpressing Galphaq/o5 assessed as calcium mobilization by FLIPR assay). Conditions: not given.
Assay type: functional, cell-based
Method in brief: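 HEK cells stably coexpressing human CB2 and chimeric Gαq/o5 were seeded at 75 000 cells/well the day before and loaded with no-wash calcium dye. Mean ± SEM, ≥3 experiments in duplicate.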

First: CC1(C)C(C(=O)c2cn(CCc3nsc(Cl)n3)c3ccccc23)C1(C)C
Second: CC1(C)C(C(=O)c2cn(CCO)c3ccccc23)C1(C)C
The EC50 of the first is 4-fold lower: 109 nM for the first, 440 nM for the second. The first is the more potent here.

`COCCCn1cc(C(=O)C2C(C)(C)C2(C)C)c2ccccc21` and `CC1(C)C(C(=O)c2cn(CCCO)c3ccccc23)C1(C)C` are within 1.5-fold of each other in EC50: 26 nM for the first, 27 nM for the second.

First: CC1(C)C(C(=O)c2cn(CCc3ccncc3)c3ccccc23)C1(C)C
Second: CC1(C)C(C(=O)c2cn(Cc3ccncc3)c3ccccc23)C1(C)C
The EC50 of the first is 5.4-fold higher: 162 nM for the first, 30 nM for the second. The second is the more potent here.

Compared with `CC1(C)C(C(=O)c2cn(CCc3cccs3)c3ccccc23)C1(C)C`, `CC1(C)C(C(=O)c2cn(CCc3cccnc3)c3ccccc23)C1(C)C` is 1.5-fold lower in EC50: 96 nM for the first, 62 nM for the second. The second is the more potent here.

Compared with `Cc1ncsc1CCn1cc(C(=O)C2C(C)(C)C2(C)C)c2ccccc21`, `CSCCCCn1cc(C(=O)C2C(C)(C)C2(C)C)c2ccccc21` is 2.2-fold lower in EC50: 49 nM for the first, 22 nM for the second.

`CN1CCCCC1Cn1cc(C(=O)C2C(C)(C)C2(C)C)c2ccccc21` (stereo not given) and `O=C(c1cn(CCN2CCOCC2)c2ccccc12)C1CCCC1` are within 1.5-fold of each other in EC50: 628 nM for the first, 819 nM for the second.

In the case of `O=C(c1cn(CCN2CCOCC2)c2ccccc12)[C@@H]1CC12CCCCC2`, the EC50 is reported as 42 nM.

These compounds were tested against T1, Cannabinoid receptor 2 (assay: Agonist activity at human recombinant CB2 receptor expressed in HEK293 cells coexpressing Galphaq/o5 assessed as calcium mobilization by FLIPR assay relative to CP-55940). Conditions: not given.
Assay type: functional, cell-based
Method in brief: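 HEK cells stably coexpressing human CB2 and chimeric Gαq/o5 were seeded at 75 000 cells/well the day before and loaded with no-wash calcium dye. […] Mean ± SEM, ≥3 experiments in duplicate.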

First: CC1(C)C(C(=O)c2cn(CCc3nsc(Cl)n3)c3ccccc23)C1(C)C
Second: CC1(C)C(C(=O)c2cn(CCO)c3ccccc23)C1(C)C
The Activity of the first is higher: 97% for the first, 85% for the second.

Going from `COCCCn1cc(C(=O)C2C(C)(C)C2(C)C)c2ccccc21` to `CC1(C)C(C(=O)c2cn(CCCO)c3ccccc23)C1(C)C`, the Activity rises from 108% to 140%.

Going from `CC1(C)C(C(=O)c2cn(CCc3ccncc3)c3ccccc23)C1(C)C` to `CC1(C)C(C(=O)c2cn(Cc3ccncc3)c3ccccc23)C1(C)C`, the Activity falls from 100% to 99%.

First: CC1(C)C(C(=O)c2cn(CCc3cccs3)c3ccccc23)C1(C)C
Second: CC1(C)C(C(=O)c2cn(CCc3cccnc3)c3ccccc23)C1(C)C
The Activity of the first is higher: 86% for the first, 78% for the second.

First: Cc1ncsc1CCn1cc(C(=O)C2C(C)(C)C2(C)C)c2ccccc21
Second: CSCCCCn1cc(C(=O)C2C(C)(C)C2(C)C)c2ccccc21
The Activity of the first is lower: 49% for the first, 74% for the second.

First: CN1CCCCC1Cn1cc(C(=O)C2C(C)(C)C2(C)C)c2ccccc21 (stereo not given)
Second: O=C(c1cn(CCN2CCOCC2)c2ccccc12)C1CCCC1
The Activity of the first is higher: 48% for the first, 35% for the second.

In the case of `O=C(c1cn(CCN2CCOCC2)c2ccccc12)[C@@H]1CC12CCCCC2`, the Activity is reported as 50%.
